High-throughput results from PubChem BioAssay.
The full list was thinned out, with hits kept by preference.
Mdm2 ligase inh: MDM2-luciferase reporter signal enhancers, primary screen, MDM2 E3 ligase inhibitor project, cell-based, luminescence, 1536-well. AID 1230, 2008. 0.11% of 210,000 active. signal enhancement, % at 5 µM. E3 ubiquitin-protein ligase Mdm2 (Homo sapiens), Q00987. cell-based MDM2 ubiquitination luciferase reporter, 2 h; 0 = plate control, 100 = twice control, blank-subtracted;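 active = signal enhancement of 30% or more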;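 note: luminescence tracks abundance of the self-degrading MDM2-luciferase fusion protein; higher signal means inhibition of MDM2 E3 ligase activity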
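Assay system: stable mammalian line carrying autodegrading MDM2–luciferase fusion reporter; amount: 2000 cells seeded into each well; buffer or medium: DMEM; benchmarks: plate control and blank wells; signal: luciferase luminescence; timing: 2 h compound exposure at 37 °C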
S1P4 agonist: S1P4 receptor agonists, primary screen, cell-based. AID 1509, 2009. activation, % at 4.98 µM. S1P4-expressing cell line, agonist reporter assay. Sphingosine 1-phosphate receptor 4 (Homo sapiens), O95977. 0.35% of 220,000 active; in the data active = activation above about 11%;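 note: 0% = DMSO vehicle and 100% = reference agonist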
Target sequence (O95977 whole entry, looked up): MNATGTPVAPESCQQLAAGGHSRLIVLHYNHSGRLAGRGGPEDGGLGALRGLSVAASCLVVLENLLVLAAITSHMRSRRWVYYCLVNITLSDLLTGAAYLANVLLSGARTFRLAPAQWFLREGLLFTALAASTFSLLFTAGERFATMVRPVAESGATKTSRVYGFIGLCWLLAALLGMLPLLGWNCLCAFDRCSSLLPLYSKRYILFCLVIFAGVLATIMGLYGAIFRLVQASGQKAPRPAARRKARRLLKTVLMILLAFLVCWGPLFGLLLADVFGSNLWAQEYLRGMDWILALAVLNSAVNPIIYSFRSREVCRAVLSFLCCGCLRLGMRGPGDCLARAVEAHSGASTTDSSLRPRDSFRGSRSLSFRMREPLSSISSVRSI
S1P3 antag: S1P3 receptor antagonists, primary screen, cell-based. AID 485, 2006. 0.27% of 170,000 active. CHO S1P3 NFAT-BLA reporter, FRET fluorescence, antagonist mode. Sphingosine 1-phosphate receptor 3 (Homo sapiens), Q99500. inhibition, % at 4.98 µM;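 active = inhibition above the plate cutoff, the mean inhibition of test wells on that plate plus 3 SD, cut at about 28% in these data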;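 note: cells challenged with S1P at its EC80 of 0.8 µM; blue over green emission ratio from cleaved BLA substrate after 4 h stimulation; 0% = S1P-stimulated wells and 100% = unstimulated DMSO-only wells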
L major viab: Leishmania major promastigote growth inhibition, primary screen; Leishmania major promastigotes, resazurin fluorescence viability; inhibition, % at 10 µM; 9% of 200,000 active; AID 1063, 2008; in the data active = inhibition above about 50%;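 note: promastigotes grown with compound for 44 hours at 28 °C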
S1P4 antag: S1P4 receptor antagonists, primary screen, cell-based | Sphingosine 1-phosphate receptor 4 (Homo sapiens), O95977 | S1P4-expressing cells, antagonist mode, reporter read-out | inhibition, % at 4.98 µM | 0.26% of 220,000 active | AID 1510, 2009; in the data active = inhibition above about 29%;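 note: 0% = wells stimulated with agonist and 100% = vehicle wells without agonist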
* = called active by the depositor; x = no result shown; ! = not active in a repeat.

SMILES	Mdm2 ligase inh	S1P4 agonist	S1P3 antag	L major viab	S1P4 antag
COC(=O)C(=O)N1CC2(C)CNCC(C)(C1)C2=O	2	0	-11	-6	4
CCn1c(O)c(/C=N/NC(=O)c2ccncc2)c(=O)[nH]c1=S	-5	1	-2	99*	-13
O=C(COc1ccccc1)N1CCN(C2CCCC2)CC1	-15	0	4	85*	-1
C=CCn1c(O)c(C(CC)=Nc2ccc(N(C)C)cc2)c(=O)[nH]c1=O	-9	-1	-8	x	8
OC1/C(=C/c2ccccc2F)N2CCC1CC2 (stereo not drawn)	-15	-3	-9	7	9
Cn1cc(C(=O)N2CCCCC2)c2ccccc21	-1	2	3	0	-13
O=c1[nH]c(=O)n(CCC2=CCCCC2)c(O)c1C=NC1CCN(Cc2ccccc2)CC1	-15	0	28	83*	-4
COc1cc2c(cc1OC)-c1c(OC)c(OC)c(OC)c3ccnc(c13)C2=O	x	-1	10	78*	-2
O=C(COc1ccccc1)N1CCN(Cc2c[nH]c3ccccc23)CC1	-16	0	12	-6	-26
CCCCC(=O)N/N=C/c1c(O)n(-c2cccc3ccccc23)c(=O)[nH]c1=O	-11	1	-1	x	5
CNC(=S)N1CCn2cccc2C1c1cccnc1 (stereo not drawn)	-11	0	10	68*	-26
CCN(CC)CCCOC(=O)C(OC(C)C)(c1ccccc1)c1ccccc1	0	1	x	89*	15
COC(=O)C1=CO[C@@H](C)[C@@H]2CN3CC[C@@]4(C(=O)Nc5ccccc54)[C@@H]3C[C@H]12	x	1	-21	11	5
CN1C2CCC1CC(=NO)C2	-3	-1	-1	-7	11
COc1cccc(C2(O)CCN(CC(=O)Nc3nc(C)cs3)CC2)c1	-9	0	-4	-4	3
Cc1cc(C=C2C(=O)NC(=O)NC2=O)c(C)n1-c1ccc2c(c1)OCO2	-8	0	5	-3	0
COc1ccc(OCC(=O)N2CCN(C3CCC(c4ccccc4)CC3)CC2)cc1 (stereo not drawn)	-7	-2	3	60*	-22
CCCCN(Cc1ccccc1)C1CCN(CCc2ccccc2)CC1	-4	2	-1	91*	-18
Cn1ncnc2c(=O)n(C)c(=O)nc1-2	x	x	105*	x	x
COc1ccc(CCNC(=O)c2c(N)n(CCN3CCOCC3)c3nc4ccccc4nc23)cc1	-12	1	-5	96*	-12
Cc1ccc(OCC(=O)N2CCN(Cc3ccc4c(c3)OCO4)CC2)cc1C	-15	-2	-10	89*	1
O=C(Cc1ccccc1)N1CCN(C2CCCC2)CC1	4	1	-26	-1	-2
O/N=C1\CCC2CN(C3CCCCC3)CC2C1 (stereo not drawn)	-8	0	-8	1	-12
CSc1ccccc1C(=O)C1CCCN(Cc2cccc(C)n2)C1 (stereo not drawn)	-13	-1	-28	23	7
CCCCCSc1cc(O)c(C(CNC)C(C)C)cc1OC (stereo not drawn)	-3	0	-2	100*	7
SMILES	Mdm2 ligase inh	S1P4 agonist	S1P3 antag	L major viab	S1P4 antag
CC1(C)C2([N+](=O)[O-])CN3CN(C2)CC1([N+](=O)[O-])C3	-11	3	-10	-5	-18
COc1cccc(CN2CCCCC2c2cccnc2)c1 (stereo not drawn)	-2	2	20	72*	12
CNC(=O)O/N=C/c1nn(C(=O)C(C)(C)C)cc1Br	-3	1	-9	x	-6
CCC(C)N1C(=O)/C(=C/c2ccc3c(c2)CCN3CCCCl)C(=O)NC1=S (stereo not drawn)	-1	3	2	55*	-19
CN1CCN(CCC(C#N)(c2ccccc2)c2ccccc2)CC1	2	-1	x	79*	-17
CCOC(=O)N(CC)c1ccc(C(O)(C(=O)OC)C(F)(F)F)cc1 (stereo not drawn)	2	-1	-6	91*	-17
CCOC(=O)c1cncn1[C@H](C)c1ccccc1	x	2	-1	x	17
O=[N+]([O-])c1cccc(CN2CCN(Cc3ccc(Br)cc3)CC2)c1	-89	0	-8	87*	-27
c1ccc(C2OCCN3CCCCC23)cc1 (stereo not drawn)	0	241*	0	2	2
O=[N+]([O-])c1ccc(N2CCNCC2)cc1N1CCCCC1	-15	1	6	76*	5
CC(CCc1ccccc1)NC(C)C(O)c1ccc(O)cc1 (stereo not drawn)	x	-2	-7	89*	-9
O=C1Nc2ccccc2/C1=C/c1nc2ccccc2c(=O)n1-c1ccc(O)cc1	0	0	9	x	-2
CCCCOP(=O)(CN1CCOCC1)OCCCC	-12	-1	x	-7	-12
CC12CN3CC(C)(CN(C1)C3c1cccnc1)C2=O (stereo not drawn)	-19	-1	13	6	-14
CCc1cc2c(s1)NC(=O)CN=C2c1cccs1	-11	1	-17	-1	-22
C/C(=N\N1CCCCCC1)c1c(O)n(C)c(=O)n(C)c1=O	x	0	-5	x	-5
CCCCCCn1c(O)c(C=NC2CCN(Cc3ccccc3)CC2)c(=O)[nH]c1=O	-13	1	x	54*	-14
COc1ccc(C(=O)C2CCCN(Cc3ccsc3)C2)cc1OC (stereo not drawn)	-17	-1	12	96*	8
CC12CCC3C(CC=C4CC(O)CCC43C)C1C/C(=C\c1cccc(F)c1)C2=O (stereo not drawn)	8	-1	-15	-5	-10
O=C(N/N=C/c1c(O)n(Cc2ccc(F)cc2)c(=S)[nH]c1=O)c1ccncc1	-2	0	4	x	6
CCCCn1c(NC(=O)c2ccc(Br)o2)c(C(=O)OCC)c2nc3ccccc3nc21	0	1	-3	11	2
COc1cccc(C(=O)C2CCCN(Cc3ccc4nonc4c3)C2)c1 (stereo not drawn)	15	1	-12	89*	6
CCOC(=O)C1CCN(/C=C2/C(=O)NC(=O)N(c3cccc(C)c3C)C2=O)CC1	9	1	-11	54*	-9
O=C(Cc1ccccc1)N1CCN(Cc2c[nH]c3ccccc23)CC1	-8	1	9	9	22
CC1CCC(NCC(O)c2ccccc2)CC1 (stereo not drawn)	-4	0	x	71*	4
